Activity calls are given as the source filed them. No cut-off for these calls is given here.
Columns and labels:
[1] = Induction of IFN-gamma secretion in human CD161+ CD3+ NKT cells at 10 ug/ml after 18 hrs relative to basal level; assay type: functional
Procedure, shortened: (§1)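 Human Vα24i NKT cell lines were expanded for 10 days on irradiated (3,000 rad) autologous immature DCs with 10 units/ml IL-2. The cells (1 × 10^5) were cocultured with 5 × 10^4 irradiated immature CD14+ DCs plus glycolipid at 10 μg/ml. Supernatants were collected at 18 h and read on a 22-plex Luminex bead panel. Triplicates, mean ± SD.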

[2] = Induction of IL2 secretion in human CD161+ CD3+ NKT cells at 10 ug/ml after 18 hrs relative to basal level; assay type: functional; procedure, shortened: as §1
[3] = Induction of IL12p70 secretion in human CD161+ CD3+ NKT cells at 10 ug/ml after 18 hrs relative to basal level; assay type: functional; procedure, shortened: as §1
[4] = Induction of IL12p40 secretion in human CD161+ CD3+ NKT cells at 10 ug/ml after 18 hrs relative to basal level; assay type: functional; procedure, shortened: as §1
[5] = Induction of RANTES secretion in human CD161+ CD3+ NKT cells at 10 ug/ml after 18 hrs relative to basal level; assay type: functional; procedure, shortened: as §1
[6] = Induction of MIPalpha secretion in human CD161+ CD3+ NKT cells at 10 ug/ml after 18 hrs relative to basal level; assay type: functional; procedure, shortened: as §1
[7] = Induction of MCP1 secretion in human CD161+ CD3+ NKT cells at 10 ug/ml after 18 hrs relative to basal level; assay type: functional; procedure, shortened: as §1
[8] = Induction of IL8 secretion in human CD161+ CD3+ NKT cells at 10 ug/ml after 18 hrs relative to basal level; assay type: functional; procedure, shortened: as §1
[9] = Induction of TNFalpha secretion in human CD161+ CD3+ NKT cells at 10 ug/ml after 18 hrs relative to basal level; assay type: functional; procedure, shortened: as §1
Mus musculus [10] = experiment: Increase in CD8/CD4 T cell ratio in BALB/c mouse at 2 ug, iv after 72 hrs by flow cytometry; assay type: functional, organism-based
Mus musculus [11] = experiment: Induction of IFN-gamma secretion in BALB/c mouse serum at 2 ug, iv after 18 hrs relative to control; assay type: functional
Procedure, shortened: (§2)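 BALB/c mice received an i.v. injection of 100 μl of glycolipid diluted to 20 μg/ml in saline from DMSO stock, with 1% DMSO as vehicle. Serum cytokines/chemokines were measured at 2 and 18 h after injection.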

Mus musculus [12] = experiment: Induction of IL1-beta secretion in BALB/c mouse serum at 2 ug, iv after 18 hrs relative to control; assay type: functional; procedure, shortened: as §2
Mus musculus [13] = experiment: Induction of IL2 secretion in BALB/c mouse serum at 2 ug, iv after 2 hrs relative to control; assay type: functional; procedure, shortened: as §2
Mus musculus [14] = experiment: Induction of IL12p70 secretion in BALB/c mouse serum at 2 ug, iv after 18 hrs relative to control; assay type: functional; procedure, shortened: as §2
Mus musculus [15] = experiment: Induction of IL12p40 secretion in BALB/c mouse serum at 2 ug, iv after 18 hrs relative to control; assay type: functional; procedure, shortened: as §2
Mus musculus [16] = experiment: Induction of RANTES secretion in BALB/c mouse serum at 2 ug, iv after 2 hrs relative to control; assay type: functional; procedure, shortened: as §2
Mus musculus [17] = experiment: Induction of MIPbeta secretion in BALB/c mouse serum at 2 ug, iv after 2 hrs relative to control; assay type: functional; procedure, shortened: as §2
Mus musculus [18] = experiment: Induction of MCP1 secretion in BALB/c mouse serum at 2 ug, iv after 2 hrs relative to control; assay type: functional; procedure, shortened: as §2
Mus musculus [19] = experiment: Induction of KC secretion in BALB/c mouse serum at 2 ug, iv after 2 hrs relative to control; assay type: functional; procedure, shortened: as §2
Mus musculus [20] = experiment: Induction of TNFalpha secretion in BALB/c mouse serum at 2 ug, iv after 18 hrs relative to control; assay type: functional; procedure, shortened: as §2
Mus musculus [21] = experiment: Induction of IL3 secretion in BALB/c mouse serum at 2 ug, iv after 2 hrs relative to control; assay type: functional; procedure, shortened: as §2
Mus musculus [22] = experiment: Induction of GM-CSF secretion in BALB/c mouse serum at 2 ug, iv after 2 hrs relative to control; assay type: functional; procedure, shortened: as §2
Mus musculus [23] = experiment: Induction of IL4 secretion in BALB/c mouse serum at 2 ug, iv after 2 hrs relative to control; assay type: functional; procedure, shortened: as §2
Mus musculus [24] = experiment: Induction of IL6 secretion in BALB/c mouse serum at 2 ug, iv after 2 hrs relative to control; assay type: functional; procedure, shortened: as §2
Mus musculus [25] = experiment: Induction of IL10 secretion in BALB/c mouse serum at 2 ug, iv after 18 hrs relative to control; assay type: functional; procedure, shortened: as §2
Mus musculus [26] = experiment: Induction of IL13 secretion in BALB/c mouse serum at 2 ug, iv after 2 hrs relative to control; assay type: functional; procedure, shortened: as §2
[27] = Induction of IL3 secretion in human CD161+ CD3+ NKT cells at 10 ug/ml after 18 hrs relative to basal level; assay type: functional; procedure, shortened: as §1
[28] = Induction of GM-CSF secretion in human CD161+ CD3+ NKT cells at 10 ug/ml after 18 hrs relative to basal level; assay type: functional; procedure, shortened: as §1
[29] = Induction of IL15 secretion in human CD161+ CD3+ NKT cells at 10 ug/ml after 18 hrs relative to basal level; assay type: functional; procedure, shortened: as §1
[30] = Induction of IL4 secretion in human CD161+ CD3+ NKT cells at 10 ug/ml after 18 hrs relative to basal level; assay type: functional; procedure, shortened: as §1
[31] = Induction of IL6 secretion in human CD161+ CD3+ NKT cells at 10 ug/ml after 18 hrs relative to basal level; assay type: functional; procedure, shortened: as §1
[32] = Induction of IL10 secretion in human CD161+ CD3+ NKT cells at 10 ug/ml after 18 hrs relative to basal level; assay type: functional; procedure, shortened: as §1
[33] = Induction of IL13 secretion in human CD161+ CD3+ NKT cells at 10 ug/ml after 18 hrs relative to basal level; assay type: functional; procedure, shortened: as §1
NKT = experiment: Stimulation of cell expansion of human invariant CD161+/ Valpha24+/ CD56+/ CD3+ NKT cells by flow cytometry method; assay type: functional, cell-based
Procedure, shortened: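 CD56+ NK/NKT mixtures (2 × 10^6) were isolated from human leukopaks with anti-CD56 microbeads. They were cocultured with 4 × 10^5 autologous immature CD14+ DCs pulsed with glycolipid at 3 μg/ml, or with 0.3% DMSO, on day 2 for 18 h. Suspension cells were then transferred and kept in 100 units/ml IL-2 with fresh medium every 3 days. On day 9, CD161+/Vα24TCR+ cells were gated by flow cytometry and total Vα24i NKT cells counted. Triplicates, mean ± SD.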

Mus musculus [34] = experiment: Activation of B cells in BALB/c mouse at 2 ug, iv after 72 hrs by flow cytometry; assay type: functional, organism-based
HeLa [35] = experiment: Activation of TCR in human HeLa cells overexpressing CD1d assessed as increase in CD3epsilon phosphorylation; assay type: cell-based
Procedure, shortened: (§3)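 Human HeLa, HeLa-CD1d or autologous immature DCs were loaded with glycolipid at 10 μg/ml, or DMSO, for 2 h. Then 3 × 10^5 naïve CD161+/CD3+ NKT cells were added; these were bead-isolated and kept in 100 units/ml IL-2. After 5–10 min the cells were washed and lysed at 4°C. Phospho-CD3ε, ERK1/2 (Thr-185/Tyr-187) and CREB (Ser-133) were read by Luminex bead assay as median fluorescence normalized to total protein, expressed as fold over 1% DMSO.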

dendritic [36] = experiment: Activation of TCR in human immature dendritic cells assessed as increase in CD3epsilon phosphorylation; assay type: cell-based; procedure, shortened: as §3
HeLa [37] = experiment: Activation of TCR in human HeLa cells overexpressing CD1d assessed as increase in ERK1/2 phosphorylation; assay type: cell-based; procedure, shortened: as §3
dendritic [38] = experiment: Activation of TCR in human immature dendritic cells assessed as increase in ERK1/2 phosphorylation; assay type: cell-based; procedure, shortened: as §3
HeLa [39] = experiment: Activation of TCR in human HeLa cells overexpressing CD1d assessed as increase in CREB phosphorylation; assay type: cell-based; procedure, shortened: as §3
dendritic [40] = experiment: Activation of TCR in human immature dendritic cells assessed as increase in CREB phosphorylation; assay type: cell-based; procedure, shortened: as §3
TC1 = experiment: Antitumor activity in TC1 cells xenografted C57BL/6 mouse assessed as suppression of tumor growth at 2 ug, iv; assay type: functional, cell-based
Procedure, shortened: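 C57BL/6 mice (n = 5/group) were inoculated i.v. with TC-1 lung cancer cells. They were then treated i.v. with 2 μg glycolipid per mouse, or 100 μl of 1% DMSO, twice weekly for 4 weeks. Kaplan–Meier survival and body weight were followed, with tumor-free mice as an additional control.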

4T1 = experiment: Antitumor activity in mouse 4T1 cells xenografted BALB/c mouse assessed as suppression of tumor growth at 2 ug, iv; assay type: functional, cell-based
Procedure, shortened: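 BALB/c mice (n = 6) were inoculated s.c. with 4T1 breast cancer cells. From day 3 they were treated i.v. with glycolipid or vehicle twice weekly for 4 weeks. Tumor volume was recorded every 3 days for 1 month, and survival was monitored up to 54 days.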

SMILES	Activity [1]	Activity [2]	Activity [3]	Activity [4]	Activity [5]	Activity [6]	Activity [7]	Activity [8]	Activity [9]	Activity (Mus musculus [10])	Activity (Mus musculus [11])	Activity (Mus musculus [12])	Activity (Mus musculus [13])	Activity [27]	Activity [28]	Activity [29]	Activity [30]	Activity [31]	Activity [32]	Activity [33]	further results
CCCCCCCCCCCCCC[C@@H](O)[C@@H](O)[C@H](CO[C@H]1O[C@H](CO)[C@H](O)[C@H](O)[C@H]1O)NC(=O)CCCCCCCCCCCCC	2.7	1.8	1.6	1.7	2	3.5	1.4	2.2	3	Active	43.8	2.4	14	1.7	3	2.4	2.8	1.9	1.9	1.9	Activity (Mus musculus [14]): 3.5; Activity (Mus musculus [15]): 0.9; Activity (Mus musculus [16]): 0.9; Activity (Mus musculus [17]): 1.5; Activity (Mus musculus [18]): 2.6; Activity (Mus musculus [19]): 3.9; Activity (Mus musculus [20]): 2; Activity (Mus musculus [21]): 1.5; Activity (Mus musculus [22]): 1.6; Activity (Mus musculus [23]): 26.2; Activity (Mus musculus [24]): 1.5; Activity (Mus musculus [25]): 5.4; Activity (Mus musculus [26]): 0.9; Activity (NKT): Active; Activity (Mus musculus [34]): Active
CCCCCCCCCCCCCCCCCCCCCCCCCC(=O)N[C@@H](CO[C@H]1O[C@H](CO)[C@H](O)[C@H](O)[C@H]1O)[C@H](O)[C@H](O)CCCCC	1.9	1.5	1	1.4	1.8	2.7	1.3	1.6	2.2	–	–	–	–	1.4	4.7	2.1	2.7	1.8	1.5	1.8	Activity (HeLa [35]): 5.9; Activity (dendritic [36]): 12; Activity (HeLa [37]): 3.3; Activity (dendritic [38]): 18.6; Activity (HeLa [39]): 20; Activity (dendritic [40]): 49
CCCCCCCCCCCCCCCCCCCCCCCCCC(=O)N[C@@H](CO[C@H]1O[C@H](C(=O)O)[C@H](O)[C@H](O)[C@H]1O)[C@H](O)[C@H](O)CCCCCCCCCCCCCC	3.4	2.3	2.7	1.8	1.6	3.3	1.2	1.4	1.7	Active	27.5	4.8	21.5	1.3	2	1.7	1.5	1	0.7	1.1	Activity (TC1): Active; Activity (4T1): Active; Activity (Mus musculus [14]): 1.4; Activity (Mus musculus [15]): 4.4; Activity (Mus musculus [16]): 2.8; Activity (Mus musculus [17]): 1.8; Activity (Mus musculus [18]): 8; Activity (Mus musculus [19]): 16.1; Activity (Mus musculus [20]): 8.7; Activity (Mus musculus [21]): 10.4; Activity (Mus musculus [22]): 37.6; Activity (Mus musculus [23]): 21.2; Activity (Mus musculus [24]): 4.9; Activity (Mus musculus [25]): 1.5; Activity (Mus musculus [26]): 1.7

Source: ChEMBL document CHEMBL1145518, “Potent immune-modulating and anticancer effects of NKT cell stimulatory glycolipids” (2007)
